Source: article PMC5696082 (Analytical biochemistry, 2017)

How the values were obtained:
[1] = Fluorophore characterization; format: physicochemical; conditions: for Maximum λemm / Maximum λexc / Relative Fluorescence Intensity: 37°C, phosphate buffer 100 mM pH 8, 0.1 mg/mL BSA, 1% DMSO
Procedure, shortened: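 Fluorophores dissolved in 100 mM phosphate buffer, pH 8, 0.1 mg/mL BSA, 1% DMSO, at 37°C. Excitation and emission maxima found by scanning fluorescence intensity at 2 nm steps on a plate spectrophotometer. Relative intensity expressed as RFU per nmol.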

[2] = Background hydrolysis of substrates in phosphate buffer; format: physicochemical; conditions: phosphate buffer 100 mM, pH 8, 0.1 mg/mL BSA
hCE3 = target: T1, hCE3 (Homo sapiens, UniProt Q6UWW8); test: Potency of esterase inhibitors, hCE3; format: biochemical
T1 sequence (Q6UWW8 27-571): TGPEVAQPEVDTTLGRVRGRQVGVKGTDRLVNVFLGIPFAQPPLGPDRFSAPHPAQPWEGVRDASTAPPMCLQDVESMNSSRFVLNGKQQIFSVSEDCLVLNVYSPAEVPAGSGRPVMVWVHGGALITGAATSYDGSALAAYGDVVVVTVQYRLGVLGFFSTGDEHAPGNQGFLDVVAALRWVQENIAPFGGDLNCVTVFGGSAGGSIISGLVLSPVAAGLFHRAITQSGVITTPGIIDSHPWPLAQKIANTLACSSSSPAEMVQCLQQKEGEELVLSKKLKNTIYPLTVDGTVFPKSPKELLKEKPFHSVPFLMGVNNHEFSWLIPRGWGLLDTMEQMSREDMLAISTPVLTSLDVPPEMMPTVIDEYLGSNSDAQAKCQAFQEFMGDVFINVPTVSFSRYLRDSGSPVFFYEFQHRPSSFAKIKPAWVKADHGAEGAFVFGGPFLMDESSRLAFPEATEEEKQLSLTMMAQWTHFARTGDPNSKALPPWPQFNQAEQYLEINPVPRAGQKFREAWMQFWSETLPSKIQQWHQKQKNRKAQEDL

AADAC = target: T2, AADAC (Homo sapiens, UniProt P22760); test: Potency of esterase inhibitors, AADAC; format: biochemical
T2 sequence (P22760 1-399): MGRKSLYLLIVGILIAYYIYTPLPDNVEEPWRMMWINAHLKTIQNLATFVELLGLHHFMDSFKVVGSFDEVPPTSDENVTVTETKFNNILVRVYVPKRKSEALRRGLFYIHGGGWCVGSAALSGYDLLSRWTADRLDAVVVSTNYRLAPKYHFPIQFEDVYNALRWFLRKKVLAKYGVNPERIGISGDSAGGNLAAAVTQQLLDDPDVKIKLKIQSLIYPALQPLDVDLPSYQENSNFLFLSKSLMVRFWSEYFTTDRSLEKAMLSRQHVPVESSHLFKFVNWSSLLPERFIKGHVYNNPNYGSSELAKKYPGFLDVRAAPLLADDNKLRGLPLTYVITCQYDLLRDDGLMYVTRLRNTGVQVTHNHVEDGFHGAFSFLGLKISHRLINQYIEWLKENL

FAAH = target: T3, FAAH (Homo sapiens, UniProt O00519); test: Potency of esterase inhibitors, FAAH; format: biochemical
T3 sequence (O00519 1-579): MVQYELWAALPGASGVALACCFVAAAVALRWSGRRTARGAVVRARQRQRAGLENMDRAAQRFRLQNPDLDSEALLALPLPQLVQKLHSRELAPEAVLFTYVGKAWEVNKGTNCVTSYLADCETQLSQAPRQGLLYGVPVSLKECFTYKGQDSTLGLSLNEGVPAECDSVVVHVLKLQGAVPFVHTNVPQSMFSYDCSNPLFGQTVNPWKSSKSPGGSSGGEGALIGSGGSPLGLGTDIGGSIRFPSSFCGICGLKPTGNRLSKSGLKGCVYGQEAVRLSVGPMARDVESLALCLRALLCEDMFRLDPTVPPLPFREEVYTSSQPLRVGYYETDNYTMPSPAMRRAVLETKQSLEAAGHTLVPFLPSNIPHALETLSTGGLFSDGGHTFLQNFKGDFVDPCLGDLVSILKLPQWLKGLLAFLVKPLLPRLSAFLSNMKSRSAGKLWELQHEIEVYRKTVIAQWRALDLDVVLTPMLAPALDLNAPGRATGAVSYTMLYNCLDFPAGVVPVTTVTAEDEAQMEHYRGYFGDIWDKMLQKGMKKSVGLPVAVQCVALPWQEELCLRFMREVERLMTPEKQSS

PON1 = PON1 (Homo sapiens, UniProt P27169); test: Potency of esterase inhibitors, PON1; format: biochemical
Procedure, shortened: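 PON1 used as crude lysate of baculovirus-infected insect cells in PBS. Added to 2-fold serial inhibitor dilutions (top concentration at most 100 µM) and preincubated 5 min. Cyanohydrin ester substrate then added to 50 µM final, DMSO ≤2%, in 100 mM phosphate pH 8, 0.1 mg/mL BSA, 37°C. Fluorescence (ex 330/em 465 nm) read kinetically for 10 min. IC50 from linear regression of log[inhibitor] against % remaining activity; triplicates, single experiment.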

Kinetic properties [3] = substrate: CCCCC(C)CCC(=O)Nc1ccc(OC)nc1C; test: Kinetic properties; format: biochemical, human; conditions: 37°C, pH 8
Kinetic properties [4] = substrate: COc1ccc2cc(C(C#N)OC(C)=O)ccc2c1; test: Kinetic properties; format: biochemical, human; conditions: 37°C, pH 8
[5] = other: hCE1, 6 substrate concentrations 3.13-100 µM
[6] = other: hCE2, 6 substrate concentrations 3.13-100 µM

PON1, sequence (P27169 whole entry, species assumed): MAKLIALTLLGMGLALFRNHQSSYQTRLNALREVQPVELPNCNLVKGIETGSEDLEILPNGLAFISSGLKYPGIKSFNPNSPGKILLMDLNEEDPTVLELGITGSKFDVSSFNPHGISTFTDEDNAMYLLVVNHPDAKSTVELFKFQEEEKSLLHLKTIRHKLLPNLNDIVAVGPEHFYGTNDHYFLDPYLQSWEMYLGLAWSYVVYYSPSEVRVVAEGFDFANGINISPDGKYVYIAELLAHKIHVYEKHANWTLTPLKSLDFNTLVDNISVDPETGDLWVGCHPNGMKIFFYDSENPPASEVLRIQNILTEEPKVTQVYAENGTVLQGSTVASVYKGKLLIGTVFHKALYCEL

Molecule: COc1nc(C)ccc1N [V, 2-methyl-5-amino-6-methoxypyridine]
- Fluorescence, fold less than I [1]: 4 fold
- Maximum λemm [1]: 364 nm
- Maximum λexc [1]: 292 nm
- Relative Fluorescence Intensity [1]: 1,100 RFU/nmol

Molecule: CC(=O)Oc1ccc([N+](=O)[O-])cc1 [4-NPA, 4-nitrophenyl acetate]
- Rate of background hydrolysis [2]: 610 pmol/min

Molecule: COc1ccc(N)c(C)n1 [I, 2-methoxy-5-amino-6-methylpyridine]
- Maximum λemm [1]: 394 nm
- Maximum λexc [1]: 304 nm
- Relative Fluorescence Intensity [1]: 4,400 RFU/nmol

Molecule: COc1ccc(N)cn1 [II, 2-methoxy-5-aminopyridine]
- Maximum λemm [1]: 398 nm
- Maximum λexc [1]: 304 nm
- Relative Fluorescence Intensity [1]: 3,100 RFU/nmol

Molecule: CN(C)C(=O)C(CCN1CCC(O)(c2ccc(Cl)cc2)CC1)(c1ccccc1)c1ccccc1 [Loperamide]
- IC50 (hCE3): > 100 µM
- IC50 (AADAC): 23 µM
- IC50 (FAAH): > 100 µM
- IC50 (PON1): > 100 µM

Molecule: COc1ccc2cc(C=O)ccc2c1 [VI, 6-methoxynaphthaldehyde]
- Maximum λemm [1]: 462 nm
- Maximum λexc [1]: 320 nm
- Relative Fluorescence Intensity [1]: 2,600 RFU/nmol

B1: hCE1 (Homo sapiens) (protein)
chain: GHPSSPPVVDTVHGKVLGKFVSLEGFAQPVAIFLGIPFAKPPLGPLRFTPPQPAEPWSFVKNATSYPPMCTQDPKAGQLLSELFTNRKENIPLKLSEDCLYLNIYTPADLTKKNRLPVMVWIHGGGLMVGAASTYDGLALAAHENVVVVTIQYRLGIWGFFSTGDEHSRGNWGHLDQVAALRWVQDNIASFGGNPGSVTIFGESAGGESVSVLVLSPLAKNLFHRAISESGVALTSVLVKKGDVKPLAEQIAITAGCKTTTSAVMVHCLRQKTEEELLETTLKMKFLSLDLQGDPRESQPLLGTVIDGMLLLKTPEELQAERNFHTVPYMVGINKQEFGWLIPMQLMSYPLSEGQLDQKTAMSLLWKSYPLVCIAKELIPEATEKYLGGTDDTVKKKDLFLDLIADVMFGVPSVIVARNHRDAGAPTYMYEFQYRPSFSSDMKPKTVIGDHGDELFSVFGAPFLKEGASEEEIRLSKMVMKFWANFARNGNPNGEGLPHWPEYNQKEGYLQIGANTQAAQKLKDKEVAFWTNLFAKKAVEKPPQTEHIEL
- Vmax (Kinetic properties [3]; [5]): 0.48 µmol/min/mg
- Vmax/Km (Kinetic properties [3]; [5]): 17000 µL/min/mg
- Vmax (Kinetic properties [4]; [5]): 1.4 µmol/min/mg
- Vmax/Km (Kinetic properties [4]; [5]): 280000 µL/min/mg

B2: hCE2 (Homo sapiens) (protein)
chain: QDSASPIRTTHTGQVLGSLVHVKGANAGVQTFLGIPFAKPPLGPLRFAPPEPPESWSGVRDGTTHPAMCLQDLTAVESEFLSQFNMTFPSDSMSEDCLYLSIYTPAHSHEGSNLPVMVWIHGGALVFGMASLYDGSMLAALENVVVVIIQYRLGVLGFFSTGDKHATGNWGYLDQVAALRWVQQNIAHFGGNPDRVTIFGESAGGTSVSSLVVSPISQGLFHGAIMESGVALLPGLIASSADVISTVVANLSACDQVDSEALVGCLRGKSKEEILAINKPFKMIPGVVDGVFLPRHPQELLASADFQPVPSIVGVNNNEFGWLIPKVMRIYDTQKEMDREASQAALQKMLTLLMLPPTFGDLLREEYIGDNGDPQTLQAQFQEMMADSMFVIPALQVAHFQCSRAPVYFYEFQHQPSWLKNIRPPHMKADHGDELPFVFRSFFGGNYIKFTEEEEQLSRKMMKYWANFARNGNPNGEGLPHWPLFDQEEQYLQLNLQPAVGRALKAHRLQFWKKALPQKIQELEEPEERHTEL
- Vmax (Kinetic properties [3]; [6]): 0.004 µmol/min/mg
- Vmax/Km (Kinetic properties [3]; [6]): 450 µL/min/mg
- Vmax (Kinetic properties [4]; [6]): 9.6 µmol/min/mg
- Vmax/Km (Kinetic properties [4]; [6]): 1.2e+06 µL/min/mg
